Test results taken from article PMC7302971 (Bioorganic chemistry, 2020).
Where two headings read alike, the source gives them in different places.

Columns and labels:
CEM leukemia cells = experiment: Differential Nuclear Staining; assay type: cell-based, human; settings: 48 h; for cell death at 100 μM: CEM, DNS assay; for CC50: Homo sapiens
Method in brief: (§1)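 Cells were seeded at 10,000/well and exposed to test compound for 48 h at 1% (v/v) final DMSO. The first screen used a single concentration with controls in quadruplicate. Dose-response used 0.5–100 μM in triplicate. Controls: DMSO vehicle, hydrogen peroxide (positive), untreated (negative). Hoechst 33342 plus PI were added 2 h before automated imaging, and colocalised signal was scored as dead. […] Two-tailed t-test versus DMSO.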

K-562 leukemia cells = experiment: Differential Nuclear Staining; assay type: cell-based, human; settings: for CC50: Homo sapiens, K562, 48 h; for cell death at 100 μM: K562, DNS assay, 48 h
Method in brief: as §1

KCL-22 leukemia cells = experiment: Differential Nuclear Staining; assay type: cell-based, human; settings: for cell death at 100 μM: KCL22, DNS assay, 48 h
Method in brief: as §1

HDAC4 = HDAC4 (Homo sapiens, UniProt P56524); experiment: HDAC enzyme activity assay; assay type: biochemical; settings: for remaining activity at 50 µM: read-out: Residual HDAC4 activity at 50 μM
Chain of HDAC4 (P56524 648-1057 limits assumed): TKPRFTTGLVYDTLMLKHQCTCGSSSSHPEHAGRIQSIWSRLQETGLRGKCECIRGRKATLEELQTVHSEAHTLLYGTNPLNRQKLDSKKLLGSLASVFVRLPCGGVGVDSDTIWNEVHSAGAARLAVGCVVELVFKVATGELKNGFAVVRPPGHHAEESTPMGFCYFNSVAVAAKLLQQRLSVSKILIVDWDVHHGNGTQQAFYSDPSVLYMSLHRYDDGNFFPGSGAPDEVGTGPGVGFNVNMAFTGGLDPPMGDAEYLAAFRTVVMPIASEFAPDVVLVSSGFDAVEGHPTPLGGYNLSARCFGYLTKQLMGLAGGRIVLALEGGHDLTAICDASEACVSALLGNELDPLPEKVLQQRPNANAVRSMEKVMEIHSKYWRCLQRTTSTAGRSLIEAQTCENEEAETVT
Method in brief: (§2)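 HDAC4 and HDAC8 were in-house recombinant enzymes. Each was preincubated with inhibitor, either a single 50 μM screen or serial dilutions, for 60 min at 30 °C in Tris-HCl pH 8.0/KCl/Pluronic buffer. Substrate was 20 μM Boc-Lys(trifluoroacetyl)-AMC for 60 min at 30 °C, stopped with 1.7 μM SATFMK, and developed with trypsin. AMC fluorescence was read at 350/450 nm and reported as residual activity or as IC50 from a four-parameter logistic fit.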

HDAC8 [1] = molecular target: T1, HDAC8 (Homo sapiens, UniProt Q9BY41); experiment: HDAC enzyme activity assay; assay type: biochemical; settings: for remaining activity at 50 µM: read-out: Residual HDAC8 activity at 50 μM
T1 sequence (Q9BY41 1-377): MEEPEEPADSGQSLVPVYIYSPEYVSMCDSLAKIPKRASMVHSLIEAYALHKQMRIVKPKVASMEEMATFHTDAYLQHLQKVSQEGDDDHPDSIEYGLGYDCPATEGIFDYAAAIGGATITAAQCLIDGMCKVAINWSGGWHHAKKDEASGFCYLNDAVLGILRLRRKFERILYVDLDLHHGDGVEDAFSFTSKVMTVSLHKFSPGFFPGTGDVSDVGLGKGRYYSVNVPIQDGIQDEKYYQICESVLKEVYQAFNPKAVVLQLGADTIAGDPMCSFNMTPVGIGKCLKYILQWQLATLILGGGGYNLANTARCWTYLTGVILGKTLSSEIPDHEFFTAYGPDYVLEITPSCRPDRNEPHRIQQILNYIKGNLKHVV
Method in brief: as §2

HDAC8 [2] = molecular target: T1, HDAC8; experiment: Thermal shift assay; assay type: binding

Compound | remaining activity at 50 µM (HDAC4) | remaining activity at 50 µM (HDAC8 [1]) | IC50 (HDAC4) | IC50 (HDAC8 [1]) | other results
O=C(CN1C(=O)SC(=Cc2ccccn2)C1=O)Nc1cc(C(F)(F)F)ccc1Cl [Compound P9, N-(2-chloro-5-(trifluoromethyl)phenyl)-2-(2,4-dioxo-5-(pyridin-2-ylmethylene)thiazolidin-3-yl)acetamide] | 100% | 38% | – | – | cell death at 100 μM (CEM leukemia cells): 4.80% cell death at 100 μM; CC50 (K-562 leukemia cells): 102 ± 2.45 µM; cell death at 100 μM (KCL-22 leukemia cells): 6.54% cell death at 100 μM; Thermal shift (ΔT), stabilizing effect on HDAC8 (HDAC8 [2]): did not confer significant stability to the protein
COc1ccc(NC(=O)CN2C(=O)SC(=Cc3ccccn3)C2=O)cc1 [Compound P14, 2-(2,4-dioxo-5-(pyridin-2-ylmethylene)thiazolidin-3-yl)-N-(4-methoxyphenyl)acetamide] | 100% | 67% | > 50 µM | > 50 µM | –
O=C(CN1C(=O)SC(=Cc2ccccn2)C1=O)Nc1ccc(Br)cc1F [Compound P4, N-(4-bromo-2-fluorophenyl)-2-(2,4-dioxo-5-(pyridin-2-ylmethylene)thiazolidin-3-yl)acetamide] | 100% | 85% | > 50 µM | > 50 µM | –
O=C(CN1C(=O)SC(=Cc2ccccn2)C1=O)Nc1c(F)cc(Br)cc1F [Compound P15, N-(4-bromo-2,6-difluorophenyl)-2-(2,4-dioxo-5-(pyridin-2-ylmethylene)thiazolidin-3-yl)acetamide] | 100% | 94% | > 50 µM | > 50 µM | –
O=C(CN1C(=O)SC(=Cc2ccccn2)C1=O)Nc1ccccc1F [Compound P2, 2-(2,4-dioxo-5-(pyridin-2-ylmethylene)thiazolidin-3-yl)-N-(2-fluorophenyl)acetamide] | 100% | 92% | > 50 µM | > 50 µM | –
O=C(CN1C(=O)SC(=Cc2ccccn2)C1=O)Nc1ccccc1Oc1ccccc1 [Compound P13, 2-(2,4-dioxo-5-(pyridin-2-ylmethylene)thiazolidin-3-yl)-N-(2-phenoxyphenyl)acetamide] | 100% | 91% | > 50 µM | > 50 µM | –
COc1cccc(NC(=O)CN2C(=O)SC(=Cc3ccccn3)C2=O)c1 [Compound P24, 2-(2,4-dioxo-5-(pyridin-2-ylmethylene)thiazolidin-3-yl)-N-(3-methoxyphenyl)acetamide] | 100% | 68% | > 50 µM | > 50 µM | –
O=C(CN1C(=O)SC(=Cc2ccccn2)C1=O)Nc1cccc(C(F)(F)F)c1 [Compound P6, 2-(2,4-dioxo-5-(pyridin-2-ylmethylene)thiazolidin-3-yl)-N-(3-(trifluoromethyl)phenyl)acetamide] | 100% | 82% | > 50 µM | > 50 µM | –
O=C(CN1C(=O)SC(=Cc2ccccn2)C1=O)Nc1ccccn1 [Compound P23, 2-(2,4-dioxo-5-(pyridin-2-ylmethylene)thiazolidin-3-yl)-N-(pyridin-2-yl)acetamide] | 85% | 54% | > 50 µM | > 50 µM | –
O=C(CN1C(=O)SC(=Cc2ccccn2)C1=O)Nc1nccs1 [Compound P20, 2-(2,4-dioxo-5-(pyridin-2-ylmethylene)thiazolidin-3-yl)-N-(thiazol-2-yl)acetamide] | 100% | 92% | > 50 µM | > 50 µM | –
Cc1cnc(NC(=O)CN2C(=O)SC(=Cc3ccccn3)C2=O)s1 [Compound P21, 2-(2,4-dioxo-5-(pyridin-2-ylmethylene)thiazolidin-3-yl)-N-(5-methylthiazol-2-yl)acetamide] | 100% | 54% | > 50 µM | > 50 µM | –
O=C(CN1C(=O)SC(=Cc2ccccn2)C1=O)Nc1ccc(Cl)cc1C(F)(F)F [Compound P7, N-(4-chloro-2-(trifluoromethyl)phenyl)-2-(2,4-dioxo-5-(pyridin-2-ylmethylene)thiazolidin-3-yl)acetamide] | 100% | 61% | > 50 µM | > 50 µM | –
O=C(CN1C(=O)SC(=Cc2ccccn2)C1=O)Nc1cccc(F)c1 [Compound P3, 2-(2,4-dioxo-5-(pyridin-2-ylmethylene)thiazolidin-3-yl)-N-(3-fluorophenyl)acetamide] | 100% | 53% | > 50 µM | > 50 µM | –
O=C(CN1C(=O)SC(=Cc2ccccn2)C1=O)Nc1ccc([N+](=O)[O-])cc1 [Compound P16, 2-(2,4-dioxo-5-(pyridin-2-ylmethylene)thiazolidin-3-yl)-N-(4-nitrophenyl)acetamide] | 100% | – | > 50 µM | > 50 µM | –
O=C(CN1C(=O)SC(=Cc2ccccn2)C1=O)Nc1ccccc1 [Compound P1, 2-(2,4-dioxo-5-(pyridin-2-ylmethylene)thiazolidin-3-yl)-N-phenylacetamide] | 100% | 89% | > 50 µM | > 50 µM | –
O=C(CN1C(=O)SC(=Cc2ccccn2)C1=O)Nc1ccc(Br)cc1 [Compound P22, N-(4-bromophenyl)-2-(2,4-dioxo-5-(pyridin-2-ylmethylene)thiazolidin-3-yl)acetamide] | 100% | 64% | > 50 µM | > 50 µM | –
O=C(CN1C(=O)SC(=Cc2ccccn2)C1=O)Nc1ccc(F)cc1 [Compound P11, 2-(2,4-dioxo-5-(pyridin-2-ylmethylene)thiazolidin-3-yl)-N-(4-fluorophenyl)acetamide] | 100% | – | > 50 µM | > 50 µM | –
O=C(CN1C(=O)SC(=Cc2ccccn2)C1=O)Nc1ccc(Br)c(Br)c1 [Compound P25, N-(3,4-dibromophenyl)-2-(2,4-dioxo-5-(pyridin-2-ylmethylene)thiazolidin-3-yl)acetamide] | 86% | 89% | > 50 µM | > 50 µM | CC50 (CEM leukemia cells): 39 ± 1.69 µM; CC50 (K-562 leukemia cells): 65.6 ± 1.13 µM; CC50 (KCL-22 leukemia cells; Homo sapiens, KCL-22, 48 h): 82.2 ± 0.32 µM
Cc1ccc(NC(=O)CN2C(=O)SC(=Cc3ccccn3)C2=O)cc1 [Compound P12, 2-(2,4-dioxo-5-(pyridin-2-ylmethylene)thiazolidin-3-yl)-N-(p-tolyl)acetamide] | 100% | 75% | – | 47 ± 1.1 µM | cell death at 100 μM (CEM leukemia cells): 38.67% cell death at 100 μM; cell death at 100 μM (K-562 leukemia cells): 39.42% cell death at 100 μM; cell death at 100 μM (KCL-22 leukemia cells): 24.81% cell death at 100 μM; Thermal shift (ΔT), stabilizing effect on HDAC8 (HDAC8 [2]): did not confer significant stability to the protein
Cc1ccc(NC(=O)CN2C(=O)SC(=Cc3ccccn3)C2=O)cc1Cl [Compound P17, N-(3-chloro-4-methylphenyl)-2-(2,4-dioxo-5-(pyridin-2-ylmethylene)thiazolidin-3-yl)acetamide] | 100% | 88% | > 50 µM | > 50 µM | –
2-(2,4-dioxo-5-(pyridin-2-ylmethylene)thiazolidin-3-yl)-N-(4-methylisoxazol-3-yl)acetamide [Compound P18] | – | – | – | – | Residual HDAC4 activity at 50 μM (HDAC4; 50 μM): 100%; IC50 (HDAC4; read-out: HDAC4 IC50, triplicates, N=3): > 50 µM; Residual HDAC8 activity at 50 μM (HDAC8 [1]; 50 μM): 99%; IC50 (HDAC8 [1]; read-out: HDAC8 IC50, triplicates, N=3): > 50 µM
O=C(CN1C(=O)SC(=Cc2ccccn2)C1=O)Nc1ccc(Cl)c(Cl)c1 [Compound P8, N-(3,4-dichlorophenyl)-2-(2,4-dioxo-5-(pyridin-2-ylmethylene)thiazolidin-3-yl)acetamide] | 100% | 82% | > 50 µM | > 50 µM | CC50 (CEM leukemia cells): 36.9 ± 1.11 µM; cell death at 100 μM (K-562 leukemia cells): 40.28% cell death at 100 μM; cell death at 100 μM (KCL-22 leukemia cells): 29.22% cell death at 100 μM
O=C(CN1C(=O)SC(=Cc2ccccn2)C1=O)Nc1ccc(F)cc1F [Compound P5, N-(2,4-difluorophenyl)-2-(2,4-dioxo-5-(pyridin-2-ylmethylene)thiazolidin-3-yl)acetamide] | 59% | 80% | 50 µM | > 50 µM | Thermal shift (ΔT), stabilizing effect on HDAC8 (HDAC8 [2]): did not confer significant stability to the protein
